Reference: ChEMBL document CHEMBL1156480, “Insensitivity to Abeta42-lowering nonsteroidal anti-inflammatory drugs and gamma-secretase inhibitors is common among aggressive presenilin-1 mutations” (J Biol Chem, 2007)
pEC50: −log10 of the molar value.

Columns and labels:
CHO [1] = assay: Reduction of human PS1 delta exon9 mutant-induced amyloid beta42 level in CHO cells overexpressing human APP751 at 0.5 nM after 24 hrs by liquid phase electrochemiluminescence assay relative to control; format: cell-based; design: scale not given: the % may be the effect or the level left
CHO [2] = assay: Reduction of human PS1 delta exon9 mutant-induced amyloid beta-40 level in CHO cells overexpressing human APP751 at 0.2 nM after 24 hrs by liquid phase electrochemiluminescence assay relative to control; format: cell-based; design: scale not given: the % may be the effect or the level left
Summary of the method: (§1)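 APP751 CHO cells stably expressing PS1-ΔExon9, PS1-L166P or PS1-WT, cultured in parallel in serum-containing medium. Treated 24 h with increasing γ-secretase inhibitor concentrations or DMSO. Conditioned-media Abeta40/Abeta42 quantified by LPECL against synthetic peptide standards (16–2000 pg/ml). Duplicates normalized to DMSO. n = 3, one-way ANOVA with Dunnett's test versus PS1-WT.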

[3] = Reduction of human PS1 delta exon9 mutant-induced amyloid beta-42 level in CHO cells overexpressing human APP751after 24 hrs by liquid phase electrochemiluminescence assay relative to control; format: cell-based
Mus musculus [4] = assay: Reduction of amyloid beta-40 level in Swedish APP and human PS1-L166P APPPS1 transgenic mouse brain at 10 mg/kg, po after 3 hrs by ELISA relative to control; format: functional; design: scale not given: the % may be the effect or the level left
Summary of the method: (§2)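 Mice given one oral 10 mg/kg dose in 0.5% tylose, or vehicle alone; the lines cover 5-month-old Tg2576 (Swedish APP) mice and 2-month-old APPPS1 (Swedish APP + human PS1-L166P, Thy-1 promoter) mice. Killed 3 h post-dose. Brain homogenized in Tris buffer with 0.2% Triton X-100 and spun 1 h at 200,000 x g. Soluble supernatant Abeta40 (6E10 capture) and Abeta42 measured by sandwich ELISA. n = 4–6, paired t-test.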

[5] = test system: Presenilin-1 (Homo sapiens), P49768 [L166P]; assay: Reduction of human PS1 L166P mutant-induced amyloid beta42 level in CHO cells overexpressing human APP751 at 0.2 nM after 24 hrs by liquid phase electrochemiluminescence assay relative to control; format: cell-based; design: scale not given: the % may be the effect or the level left; summary of the method: as §1
CHO [6] = assay: Reduction of human PS1 delta exon9 mutant-induced amyloid beta42 level in CHO cells overexpressing human APP751 at 0.2 nM after 24 hrs by liquid phase electrochemiluminescence assay relative to control; format: cell-based; design: scale not given: the % may be the effect or the level left
[7] = test system: Presenilin-1 (Homo sapiens), P49768 [L166P]; assay: Reduction of human PS1 L166P mutant-induced amyloid beta-40 level in CHO cells overexpressing human APP751 at 0.1 nM after 24 hrs by liquid phase electrochemiluminescence assay relative to control; format: cell-based; design: scale not given: the % may be the effect or the level left; summary of the method: as §1
Mus musculus [8] = assay: Reduction of amyloid beta42 level in Swedish APP and human PS1-L166P APPPS1 transgenic mouse brain at 10 mg/kg, po after 3 hrs by ELISA relative to control; format: functional; design: scale not given: the % may be the effect or the level left; summary of the method: as §2
[9] = target: Presenilin-1 (Homo sapiens) (UniProt P49768); assay: Reduction of human wild type PS1-induced amyloid beta-42 level in CHO cells overexpressing human APP751 at 0.5 nM after 24 hrs by liquid phase electrochemiluminescence assay relative to control; format: cell-based; design: scale not given: the % may be the effect or the level left
CHO [10] = assay: Reduction of human PS1 delta exon9 mutant-induced amyloid beta40 level in CHO cells overexpressing human APP751 at 0.5 nM after 24 hrs by liquid phase electrochemiluminescence assay relative to control; format: cell-based; design: scale not given: the % may be the effect or the level left
Mus musculus [11] = assay: Reduction of amyloid beta-42 level in Swedish APP and human PS1-L166P APPPS1 transgenic mouse brain at 10 mg/kg, po after 3 hrs by ELISA; format: functional; summary of the method: as §2
[12] = Reduction of human PS1 delta exon9 mutant-induced amyloid beta-40 level in CHO cells overexpressing human APP751after 24 hrs by liquid phase electrochemiluminescence assay relative to control; format: cell-based
[13] = target: Presenilin-1 (Homo sapiens) (UniProt P49768); assay: Reduction of human wild type PS1-induced amyloid beta40 level in CHO cells overexpressing human APP751 at 0.5 nM after 24 hrs by liquid phase electrochemiluminescence assay relative to control; format: cell-based; design: scale not given: the % may be the effect or the level left
CHO [14] = assay: Reduction of human PS1 delta exon9 mutant-induced amyloid beta42 level in CHO cells overexpressing human APP751 at 0.1 nM after 24 hrs by liquid phase electrochemiluminescence assay relative to control; format: cell-based; design: scale not given: the % may be the effect or the level left
[15] = test system: Presenilin-1 (Homo sapiens), P49768 [L166P]; assay: Reduction of human PS1 L166P mutant-induced amyloid beta42 level in CHO cells overexpressing human APP751 at 0.1 nM after 24 hrs by liquid phase electrochemiluminescence assay relative to control; format: cell-based; design: scale not given: the % may be the effect or the level left; summary of the method: as §1
Mus musculus [16] = assay: Reduction of amyloid beta-40 level in Tg2576 mouse brain at 10 mg/kg, po after 3 hrs by ELISA relative to control; format: functional; design: scale not given: the % may be the effect or the level left; summary of the method: as §2
[17] = target: Presenilin-1 (Homo sapiens) (UniProt P49768); assay: Reduction of human wild type PS1-induced amyloid beta-40 level in CHO cells overexpressing human APP751 at 0.1 nM after 24 hrs by liquid phase electrochemiluminescence assay relative to control; format: cell-based; design: scale not given: the % may be the effect or the level left
[18] = target: Presenilin-1 (Homo sapiens) (UniProt P49768); assay: Reduction of human wild type PS1-induced amyloid beta42 level in CHO cells overexpressing human APP751 at 0.1 nM after 24 hrs by liquid phase electrochemiluminescence assay relative to control; format: cell-based; design: scale not given: the % may be the effect or the level left
Mus musculus [19] = assay: Reduction of amyloid beta-42 level in Tg2576 mouse brain at 10 mg/kg, po after 3 hrs by ELISA relative to control; format: functional; design: scale not given: the % may be the effect or the level left; summary of the method: as §2
[20] = target: Presenilin-1 (Homo sapiens) (UniProt P49768); assay: Reduction of human wild type PS1-induced amyloid beta-40 level in CHO cells overexpressing human APP751 at 0.2 nM after 24 hrs by liquid phase electrochemiluminescence assay relative to control; format: cell-based; design: scale not given: the % may be the effect or the level left
[21] = test system: Presenilin-1 (Homo sapiens), P49768 [L166P]; assay: Reduction of human PS1 L166P mutant-induced amyloid beta42 level in CHO cells overexpressing human APP751 at 0.5 nM after 24 hrs by liquid phase electrochemiluminescence assay relative to control; format: cell-based; design: scale not given: the % may be the effect or the level left; summary of the method: as §1
CHO [22] = assay: Reduction of human PS1 delta exon9 mutant-induced amyloid beta-40 level in CHO cells overexpressing human APP751 at 0.1 nM after 24 hrs by liquid phase electrochemiluminescence assay relative to control; format: cell-based; design: scale not given: the % may be the effect or the level left; summary of the method: as §1
Mus musculus [23] = assay: Reduction of amyloid beta-40 level in Swedish APP and human PS1-L166P APPPS1 transgenic mouse brain at 10 mg/kg, po after 3 hrs by ELISA; format: functional; summary of the method: as §2
[24] = target: Presenilin-1 (Homo sapiens) (UniProt P49768); assay: Reduction of human wild type PS1-induced amyloid beta42 level in CHO cells overexpressing human APP751 at 0.2 nM after 24 hrs by liquid phase electrochemiluminescence assay relative to control; format: cell-based; design: scale not given: the % may be the effect or the level left
Mus musculus [25] = assay: Reduction of amyloid beta40 level in Tg2576 mouse brain at 10 mg/kg, po after 3 hrs by ELISA; format: functional; summary of the method: as §2
Mus musculus [26] = assay: Reduction of amyloid beta-42 level in Tg2576 mouse brain at 10 mg/kg, po after 3 hrs by ELISA; format: functional; summary of the method: as §2
[27] = test system: Presenilin-1 (Homo sapiens), P49768 [L166P]; assay: Reduction of human PS1 L166P mutant-induced amyloid beta40 level in CHO cells overexpressing human APP751 at 0.5 nM after 24 hrs by liquid phase electrochemiluminescence assay relative to control; format: cell-based; design: scale not given: the % may be the effect or the level left; summary of the method: as §1
[28] = test system: Presenilin-1 (Homo sapiens), P49768 [L166P]; assay: Reduction of human PS1 L166P mutant-induced amyloid beta40 level in CHO cells overexpressing human APP751 at 0.2 nM after 24 hrs by liquid phase electrochemiluminescence assay relative to control; format: cell-based; design: scale not given: the % may be the effect or the level left; summary of the method: as §1

## C[C@H](NC(=O)[C@@H](O)c1cc(F)cc(F)c1)C(=O)N[C@@H]1C(=O)N(C)c2ccccc2-c2ccccc21
CHO [1]
  Activity: 26.5%
CHO [2]
  Activity: 72.9%
[3]
  pEC50: 9.45
Mus musculus [4]
  Activity: 81.2%
[5]
  Activity: 57.7%
CHO [6]
  Activity: 72%
[7]
  Activity: 66.6%
Mus musculus [8]
  Activity: 17.1%
[9]
  Activity: 4.75%
CHO [10]
  Activity: 26.7%
Mus musculus [11]
  Activity: 2.9 pmol/g
[12]
  pEC50: 9.45
[13]
  Activity: 5.6%
CHO [14]
  Activity: 94.4%
[15]
  Activity: 85.2%
Mus musculus [16]
  Activity: 85%
[17]
  Activity: 64.2%
[18]
  Activity: 71%
Mus musculus [19]
  Activity: 89%
[20]
  Activity: 15.8%
[21]
  Activity: 28.7%
CHO [22]
  Activity: 92.6%
Mus musculus [23]
  Activity: 0.42 pmol/g
[24]
  Activity: 18.8%
Mus musculus [25]
  Activity: 1.23 pmol/g
Mus musculus [26]
  Activity: 0.21 pmol/g
[27]
  Activity: 11.7%
[28]
  Activity: 36.2%
